PMC9523306 (The Journal of Veterinary Medical Science, 2022)

Columns and labels:
Experiment in all cases: Reverse transcription-PCR, right cerebral cortex
Assay type in all cases: in vivo, rat
Conditions in all cases: retinoic acid + MCAO animals; 5 mg/kg intraperitoneally for four days before MCAO; ratio of PCR product intensity to β-actin intensity; mean ± S.E.M., n=5
[1] = system: Adenosylhomocysteinase mRNA
Procedure, shortened: (§1)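 Male Sprague-Dawley rats (200–220 g). Test compound was given in PEG/0.9% NaCl/ethanol (70/20/10 by volume), and vehicle was solvent alone. The right MCA origin was occluded by intraluminal 4–0 nylon suture for 24 hr; shams had surgery without the suture. Total RNA from the right cortex (Trizol) was used, with 500 ng reverse-transcribed. PCR ran 28–30 cycles (94°C 30 sec, 54–56°C 30 sec, 72°C 1 min), then 1% agarose, UV, densitometry. Two-way ANOVA, Scheffe post-hoc.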

[2] = system: Isocitrate dehydrogenase [NAD^+] subunit α mRNA
Procedure, shortened: as §1

[3] = system: glycerol-3-phosphate dehydrogenase mRNA
Procedure, shortened: as §1

[4] = system: Rab GDP dissociation inhibitor β mRNA
Procedure, shortened: as §1

Apolipoprotein A1 mRNA = system: Apolipoprotein A1 mRNA
Procedure, shortened: as §1

[5] = system: heat shock protein 60 mRNA
Procedure, shortened: as §1

For `CC1=C(/C=C/C(C)=C/C=C/C(C)=C/C(=O)O)C(C)(C)CCC1` [retinoic acid, Retinoic acid], the “Adenosylhomocysteinase mRNA levels” value [1] was 1.28 ± 0.06, the “Isocitrate dehydrogenase [NAD^+] subunit α mRNA levels” value [2] was 1.36 ± 0.05 and the “Expression levels of glycerol-3-phosphate dehydrogenase mRNA” value [3] was 0.91 ± 0.02. For the same molecule, the “Rab GDP dissociation inhibitor β mRNA levels” value [4] was 1.02 ± 0.02, the “Apolipoprotein A1 mRNA levels” value (Apolipoprotein A1 mRNA) was 1.13 ± 0.02 and the “Expression levels of heat shock protein 60 mRNA” value [5] was 0.95 ± 0.05.
